Experimental findings from ChEMBL document CHEMBL3792290, “Part 1: Notch-sparing γ-secretase inhibitors: The identification of novel naphthyl and benzofuranyl amide analogs” (Bioorg Med Chem Lett, 2016) are described below.

Data set [1] in a line: Inhibition of human gamma-secretase expressed in CHO cells assessed as effect on Notch1 processing at 100 uM using N100-Flag as substrate incubated for 4 hrs by Western blot analysis relative to DMSO control. Format: cell-based. In short, it runs like this: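 Purified human γ-secretase from CHO cells stably overexpressing all four components; E. coli-expressed purified C100-Flag (APP) or N100-Flag (Notch) substrate; compounds at 100 μM final in 0.2% CHAPSO/HEPES pH 7.0 with 0.08% phosphatidylcholine, 0.02% phosphatidylethanolamine, DMSO <1% final; 37°C, 4 h; stopped with 0.5% SDS; Aβ40 by ELISA or Notch1 processing by Western blot, versus DMSO control.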
On the technique in general: A western blot detects proteins with antibodies after separation by electrophoresis.

Data set [2] concerns the target Gamma-secretase. In words: Inhibition of gamma-secretase (unknown origin) assessed as suppression of amyloid beta 42 production by cell-based assay. Also on record: species or system Homo sapiens.
Data set [3] has as its target T1, Gamma-secretase (Homo sapiens) (UniProt Q96BI3+Q9NZ42+Q8WW43+P49768+Q92542+P49810). In words: Inhibition of purified human gamma-secretase expressed in CHO cells assessed as suppression of amyloid beta 40 production at 100 uM using C100-Flag as substrate incubated for 4 hrs by ELISA relative to DMSO control. A general note: ELISA stands for enzyme-linked immunosorbent assay.

Data set [4] concerns the target Gamma-secretase. In words: Inhibition of human gamma-secretase expressed in CHO cells assessed as suppression of amyloid beta 40 production using C100-Flag as substrate incubated for 4 hrs by ELISA relative to DMSO control. It counts as cell-based. In short, it runs like this: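 Enzyme from CHO cells stably overexpressing all four γ-secretase components, purified; C100-Flag substrate expressed in E. coli; reaction in 0.2% CHAPSO/HEPES pH 7.0 containing 0.08% phosphatidylcholine and 0.02% phosphatidylethanolamine, final DMSO <1%; incubated 37°C for 4 h, quenched with SDS (0.5% final); Aβ40 quantified by specific ELISA as percent of DMSO control.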

The target in data set [5] is Gamma-secretase. In words: Inhibition of gamma-secretase (unknown origin) assessed as suppression of amyloid beta 40 production by cell-based assay. Details: species or system Homo sapiens; call rule not given here.
The nature of data set [6]: Inhibition of gamma-secretase (unknown origin) assessed as suppression of Notch1 processing by cell-based assay. Particulars: Homo sapiens.
Data set [7] is described as follows: Solubility of compound in PBS buffer at pH 7.4. Format: physicochemical.
A short description of data set [8]: Lipophilicity, logD of the compound. Format: physicochemical. Particulars: octanol/water.
The nature of data set [9]: Protein binding in human plasma. Format: ADME, cell-free. To be noted: read-out: PPB (converted).
The nature of data set [10]: Permeability of compound from apical to basolateral side. It counts as ADME. To be noted: not told; read-out: permeability.
Data set [11] in a line: Metabolic stability in human liver microsomes assessed as parent compound remaining after 60 mins. It counts as ADME. Particulars: read-out: Stability. Background: Microsomes from liver hold many membrane-bound enzymes, among them those of drug oxidation.
The nature of data set [12]: Metabolic stability in rat liver microsomes assessed as parent compound remaining after 60 mins. Format: ADME. Particulars: read-out: Stability.
Data set [13] addresses T1, Gamma-secretase (Homo sapiens). In words: Inhibition of gamma-secretase (unknown origin) assessed as suppression of amyloid beta 42 production at 100 uM by cell-based assay.
Data set [14] addresses Gamma-secretase. In words: Inhibition of human gamma-secretase expressed in CHO cells assessed as suppression of amyloid beta 42 production using C100-Flag as substrate incubated for 4 hrs by ELISA. Format: cell-based.

Values after ≈ are worked out from the molar mass of the structure shown.

Usually IC50 stands for the concentration that inhibits the measured activity by half. Usually inhibition stands for the change of the read-out against control, counted positive when it falls. In general, solubility refers to how much of the substance goes into solution per volume. A low value points to little dissolved substance. As a reminder, the logD is lipophilicity at a set pH, counting ionised and neutral species.

Consider `CC(C)N(Cc1ccc(Cl)c(Cl)c1)C(=O)c1ccc2ccccc2c1`, for which, in [1], the “inhibition (INH)” value was “Not Active”. At Gamma-secretase [2], the IC50 turned out to be 135000 nM. For the same molecule, the inhibition in data set [3] was determined as 58%.

For the molecule `COc1ccc(CN(C(=O)c2ccc3ccccc3c2O)C(C)C)cc1`, in data set [1], the “inhibition (INH)” value was “Not Active”. Besides, the half-maximal inhibitory concentration (IC50) on Gamma-secretase [2] worked out at 95000 nM. For the same molecule, the inhibition in data set [3] was found to be 33%.

With `O=C(NCc1ccccc1)c1ccc2ccccc2c1`, in data set [3], the inhibition is 0%.

Turning to `CC(C)N(Cc1ccc(F)c(F)c1)C(=O)c1ccc2ccccc2c1O`, in [1], the “inhibition (INH)” value is “Not Active”. The inhibition in [3] is 49%.

On to `COc1cccc2cc(C(=O)N(Cc3ccc(Cl)c(F)c3)C(C)C)oc12`, for which the “inhibition (INH)” value in data set [1] is reported as “Not Active”. Moreover, the inhibition in [3] is 23%.

As for `CC(C)N(Cc1ccc(Cl)c(Cl)c1)C(=O)c1cc2ccccc2o1`, in [1], the “inhibition (INH)” value is given as “Not Active”. Moreover, the inhibition in data set [3] is 51%.

Regarding `COC(=O)c1ccc(CN(c2cc(F)ccc2F)S(=O)(=O)c2ccc(F)cc2)cc1`, the IC50 on Gamma-secretase [4] amounted to 580 nM.

For the molecule `CCC(CC)N(Cc1ccc(C(=O)O)cc1)S(=O)(=O)c1ccc(Cl)cc1`, the IC50 on Gamma-secretase [2] was 130 nM; on Gamma-secretase [5], 120 nM; in data set [6] it was 10000 nM.

On to `CC(C)N(Cc1ccccc1)C(=O)c1ccc2ccccc2c1O`, for which the “inhibition (INH)” value in data set [1] was “Not Active”. For the same molecule, the IC50 on Gamma-secretase [2] was 96000 nM. For the same molecule, the inhibition in data set [3] came out at 67%.

Consider `CC(C)N(Cc1ccccc1)C(=O)c1cnc2cc(Cl)ccc2c1O`, for which the “inhibition (INH)” value in data set [1] was “Not Active”. Besides, in data set [3], the inhibition was found to be 33%.

Turning to `COc1cccc2cc(C(=O)N(Cc3ccc(F)c(Cl)c3)C(C)C)oc12`, the “inhibition (INH)” value in [1] is “Not Active”. Further, in [3], the inhibition is 49%.

Consider `CC(C)N(Cc1ccccc1)C(=O)c1ccccc1`, for which the inhibition in [3] was determined as 10%.

With `CC(C)(C)N(Cc1ccccc1)C(=O)c1ccc2ccccc2c1`, in [1], the “inhibition (INH)” value is reported as “Not Active”. Further, in data set [3], the inhibition worked out at 52%.

Regarding `CC(C)N(Cc1ccccc1)C(=O)c1cc2ccccc2o1`, the “inhibition (INH)” value in data set [1] is reported as “Not Active”. Moreover, the inhibition in data set [3] came out at 40%.

Turning to `COc1cccc(CN(C(=O)c2ccc3ccccc3c2)C(C)C)c1`, the “inhibition (INH)” value in data set [1] is on record as “Not Active”. The inhibition in [3] came to 19%.

Regarding `CC(C)N(Cc1ccc(Cl)c(Cl)c1)C(=O)c1ccc2ccccc2c1O`, the “inhibition (INH)” value in data set [1] was “Not Active”. Also, the IC50 on Gamma-secretase [2] stood at 85000 nM. Besides, the inhibition in data set [3] turned out to be 41%.

For `CC(C)N(Cc1ccccc1)C(=O)c1cn(C)c2ccccc12`, the inhibition in [3] was 0%.

In the case of `CC(C)N(Cc1ccccc1)C(=O)c1ccc2ccccc2c1`, in data set [7], the solubility was determined as 63 µM (≈ 19.1 µg/mL). In data set [1], the “inhibition (INH)” value is reported as “Not Active”. The same molecule yielded a pH-dependent lipophilicity (logD) in [8] of 4.2. The fraction unbound in [9] was 0.043. Besides, in data set [10], the Papp A→B stood at 39.6 ×10⁻⁶ cm/s. Further, the figures for the remaining at 1 h in data set [11] and in [12] were 28% and 1%, respectively. The inhibition was determined as 81% in [13] and 58% in data set [3].

With `CC(C)N(Cc1ccc(N2CCCCC2)cc1)C(=O)c1ccc2ccccc2c1`, the “inhibition (INH)” value in data set [1] was “Active”. Besides, the inhibition in [3] was determined as 38%.

In the case of `CN(Cc1ccccc1)C(=O)c1ccc2ccccc2c1`, in [3], the inhibition was 15%.

For the molecule `COc1cc(CN(C(=O)c2ccc3ccccc3c2)C(C)C)cc(OC)c1`, the “inhibition (INH)” value in data set [1] is given as “Not Active”. Moreover, the inhibition in data set [3] came out at 35%.

For `O=C(c1ccc2ccccc2c1)N(Cc1ccccc1)C1CC1`, the “inhibition (INH)” value in data set [1] is “Not Active”. For the same molecule, the inhibition in data set [3] amounted to 37%.

For the molecule `CC(C)N(Cc1ccccc1)C(=O)c1ccc2occc2c1`, the inhibition in data set [3] worked out at 14%.

Regarding `CC(C)N(Cc1ccc(C#N)cc1)C(=O)c1ccc2ccccc2c1`, the inhibition in [3] was 31%.

For the molecule `CC(C)N(Cc1ccccc1)C(=O)c1cccc(Oc2ccccc2)c1`, the “inhibition (INH)” value in [1] was “Active”. In addition, the inhibition in data set [3] turned out to be 50%.

As for `COc1ccc(CN(C(=O)c2ccc3ccccc3c2)C(C)C)cc1`, in data set [1], the “inhibition (INH)” value was “Active”. In data set [3], the inhibition was determined as 47%.

Regarding `CC(C)N(Cc1ccc(F)c(F)c1)C(=O)c1ccc2ccccc2c1`, the “inhibition (INH)” value in [1] is listed as “Not Active”. In addition, in data set [3], the inhibition is 34%.

For `COc1cccc2cc(C(=O)N(Cc3ccc(Cl)c(Cl)c3)C(C)C)oc12`, the “inhibition (INH)” value in data set [1] is on record as “Not Active”. For the same molecule, the inhibition in data set [13] came out at 81%; in [3], 75%.

Take `Cc1c(C(=O)N(Cc2ccc(Cl)c(Cl)c2)C(C)C)oc2ccccc12`: the inhibition in data set [3] was found to be 0%.

On to `CC(C)N(Cc1ccccc1)C(=O)c1cnc2ccccc2c1`, for which the “inhibition (INH)” value in [1] was “Active”. For the same molecule, the inhibition in [3] was 50%.

In the case of `CC(C)N(Cc1ccccc1)C(=O)c1ccc(C(C)(C)C)cc1`, the “inhibition (INH)” value in [1] is recorded as “Active”. Moreover, the inhibition in data set [3] is 85%.

With `CC(C)N(Cc1cccc(C#N)c1)C(=O)c1ccc2ccccc2c1`, in [3], the inhibition turned out to be 31%.

`CCOc1cccc2cc(C(=O)N(Cc3ccc(Cl)c(Cl)c3)C(C)C)oc12`: the “inhibition (INH)” value in data set [1] was “Not Active”. Moreover, the inhibition in data set [3] is 58%.

For `CC(C)N(Cc1ccccc1)C(=O)c1ccc(-c2ccccc2)cc1`, the inhibition in data set [3] was determined as 27%.

For `O=S(=O)(c1ccc(F)cc1)N(Cc1ccccc1OC1CCOCC1)c1cc(F)ccc1F`, the IC50 was found to be 620 nM at Gamma-secretase [2], 360 nM on Gamma-secretase [4] and 400 nM at Gamma-secretase [14].

As to `CC(C)N(Cc1cc(F)cc(F)c1)C(=O)c1ccc2ccccc2c1O`, the inhibition in data set [3] was 27%.

`CC(C)N(Cc1cc(F)cc(F)c1)C(=O)c1ccc2ccccc2c1`: the inhibition in data set [3] was 21%.
